Screens deposited in PubChem BioAssay by several laboratories.
Shown are actives, neighbours in structure and some others; about 3.5% of the full set was active somewhere.
HMGR II inh: inhibitors of class II HMG-CoA reductase from Enterococcus faecalis; purified E. faecalis HMGR, NADPH absorbance 340 nm kinetic; inhibition, % at 10 µM; 190,000 tested, 0.41% active; AID 1066;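 active = inhibition above a set limit, the median over all tested compounds plus 3 SD, cut at about 9.5% in these data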;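 also: enzyme runs in reverse so mevalonate oxidation gives rising NADPH absorbance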
b-catenin transl: alters nuclear translocation of beta-catenin in HeLa cells; immunofluorescence imaging; nuclear translocation activity, % at 5 µM; 190,000 tested, 0.3% active; AID 1665;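 active = nuclear translocation activity above 50% at 5 µM, with a well cell count of 50 or more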;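 also: per-cell ratio of nuclear to cytoplasmic median beta-catenin stain intensity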
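assay system = human HeLa cells, endogenous beta-catenin | times = compound treatment 24 h, 37°C, 5% CO2 | detection = Anti-beta-catenin immunofluorescence on PFA-fixed, Triton-permeabilized cells, DAPI nuclei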
Yeast growth inh: reduces growth of yeast BB579 in restrictive medium. S. cerevisiae BB579 growth, OD615, 48 h. inhibition, % at 10 µM. 140,000 tested, 0.51% active;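 active = inhibition above a set limit, 3 SD over the mean compound inhibition, cut at about 44% in these data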
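Assay system – yeast BB579 (DeaD) · Dosing – single compound dose of 10 µM, 0.25% DMSO final · Detection – OD615 turbidity measurement · Buffer or medium – CSMM-D restrictive synthetic medium containing dextrose (glucose) · Benchmarks – positive control amphotericin B 10 µg/mL · Incubation – 48 h exposure, 30 °C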
MT stabilizer: microtubule stabilization, imaging screen; HeLa tubulin immunostaining HCS, 24 h; share of cells brighter than vehicle mean+2SD; % tubulin-high responders, % at 10 µM; 200,000 tested, 0.83% active; AID 2205;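 active = plate Z-score above 3 for both tubulin-high and condensed-nucleus cell shares, with cell loss under 80%, at 10 µM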;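 also: anti alpha tubulin signal scored within the nucleus-defined area of each cell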
Yeast life ext: extends the lifespan of yeast; S. cerevisiae growth with nicotinamide, OD615; deaD strain in restrictive glucose medium; inhibition of the nicotinamide effect, % at 10 µM; 130,000 tested, 0.68% active;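 active = inhibition above a set limit, placed 3 SD over the median of all compounds, cut at about 26% in these data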
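Test system – modified budding yeast, DeaD strain · Compound – single dose 10 µM compound, 0.25% DMSO · Times – culture preincubation 4 h, compound exposure 48 h, both 30 °C · Detection – optical density (absorbance) at 615 nm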
RAM network inh: yeast RAM network inhibition; AID 868; inhibition, % at 50 µM; S. cerevisiae dse1pr::URA3 reporter, 5-FOA growth OD615, 2 d; analog-sensitive cbk1-as2 kinase mutant strain; 190,000 tested, 1.8% active;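 active = inhibition above a set limit, 3 SD over mean compound inhibition, cut at about 8.4% in these data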;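 also: inhibition rescues growth on 5-FOA so higher OD means more RAM inhibition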
Of the large screens only hits and unclear results are named; the others gave an inactive call.

CC1=C(C(=O)OCc2ccc3c(c2)OCO3)C(c2ccc(Cl)cc2)NC(=O)N1 (stereo not drawn)	MT stabilizer 16 (no result: Yeast life ext)
COc1cccc(CNS(=O)(=O)c2ccc(S(=O)(=O)N3CCCC3)cc2)c1	none (no result: Yeast growth inh, Yeast life ext)
CCCNc1nc(-c2ccccc2)c(C(=O)OCC)cc1C#N	MT stabilizer 27.4
O=S1(=O)C=CC(Sc2nc3ccccc3[nH]2)C1 (stereo not drawn)	none
O=C1NCCCC1C(=O)Nc1ccccc1C(F)(F)F (stereo not drawn)	HMGR II inh active
CC(=O)Cc1nsc(NC(=O)c2ccc(-c3ccc(Cl)cc3Cl)o2)n1	none (no result: b-catenin transl)
COc1ccc(NS(=O)(=O)c2cc(N/C(=N\S(=O)(=O)c3ccccc3)c3ccc(F)cc3)ccc2Cl)cc1	MT stabilizer 12 (no result: b-catenin transl)
O=C(Cc1ccccc1)NNC(=O)c1ccccc1C(=O)O	none (no result: HMGR II inh, Yeast growth inh, MT stabilizer, Yeast life ext, RAM network inh)
CCCCNc1nc(-c2ccccc2)c(C(=O)OCC)cc1C#N	MT stabilizer 35.0 (no result: b-catenin transl)
COc1ccc(CC(=O)Nc2cccc(SC)c2)cc1OC	none (no result: b-catenin transl, Yeast growth inh, Yeast life ext)
O=C1c2cccnc2C(Nc2ccc(F)c(Cl)c2)N1Cc1cccs1 (stereo not drawn)	none (no result: Yeast growth inh, Yeast life ext)
O=C(Nc1cccc(Cl)c1)c1cccc(Oc2ccc([N+](=O)[O-])cc2Cl)c1	none
O=C(N/N=C/c1ccc(F)cc1)c1c(O)c2ccccc2[nH]c1=O	Yeast life ext 57.2
CCNc1nc(NCC)nc(SCCOC(=O)Nc2ccc(Cl)cc2Cl)n1	RAM network inh 10.5
COc1ccc(C(=O)CCC(C)(C)[N+](=O)[O-])cc1	HMGR II inh 12 (no result: Yeast growth inh, Yeast life ext)
COc1ccc(-n2cc3c(-c4cccc(Br)c4)nnc(C)c3n2)cc1	RAM network inh 11
COC(=O)C1C(=O)c2c([nH]c(C(=O)OC3CCCC3)c2C)CC1C (stereo not drawn)	none
CCN(c1ccccc1)S(=O)(=O)c1ccc(C(=O)Oc2ccc(C(C)=O)cc2)cc1	RAM network inh 9.1
CCOc1cc(/C=N/NC(=O)c2ccc(-c3csc(Nc4ccc(C)cc4)n3)cc2)ccc1OCC(=O)O	RAM network inh 8.9 (no result: Yeast growth inh, Yeast life ext)
Cc1ccc(N2NC(C)(c3cccs3)NC2=S)cc1 (stereo not drawn)	Yeast growth inh 98
CCN1C(=O)/C(=C2/Sc3ccccc3N2CC)S/C1=N\c1ncn[nH]1	none (no result: Yeast growth inh, Yeast life ext)
Cn1c(=O)[nH]c(=O)c2c1nc(CN1CCN(c3cccc(Cl)c3)CC1)n2CCCc1ccccc1	RAM network inh 9.5
COc1ccc(NC(=O)c2cccc(Oc3ccc([N+](=O)[O-])cc3Cl)c2)cc1	b-catenin transl 93
CCOC(=O)c1c(C)c(C(=O)Nc2ccc(N(C)C)cc2)c(C)n1CC	MT stabilizer 13
COc1ccc(C(=O)C(CN2CCOCC2)c2ccccc2)cc1F (stereo not drawn)	Yeast life ext 79.1
Cc1cc(/C=C2/NC(=O)N(Cc3ccccc3F)C2=O)c(C)n1C	Yeast life ext 26.7
CCOC(=S)SCC(=O)N1CCc2ccccc2C1C1C(=O)CC(C)(C)CC1=O (stereo not drawn)	Yeast life ext 36.7
CCOc1ccc(Nc2cc(C)nc(-n3nc(C)cc3C)n2)cc1	b-catenin transl 86.8
O=C1c2[nH]nc(-c3ccccc3O)c2C(c2cccc(O)c2)N1Cc1ccco1 (stereo not drawn)	none
CC(C)Cn1c(-c2cccs2)nc2nc3ccccc3nc21	none
Cc1ccc(S(=O)(=O)NCCSc2nnnn2-c2ccccc2)cc1	none (no result: Yeast life ext)
O=C(COC(=O)C12CC3CC(CC(C3)C1)C2)Nc1nccs1	none (no result: Yeast growth inh, Yeast life ext)
COc1ccc(C(=O)Nc2ccc(Cl)c(S(=O)(=O)Nc3ccccc3OC)c2)cc1	none
O=C(Cn1nnc2ccccc21)c1ccc(Cl)cc1	none (no result: HMGR II inh, Yeast growth inh, MT stabilizer, Yeast life ext, RAM network inh)
N=c1n(Cc2ccc(Cl)cc2)c2ccccc2n1CC(O)COc1ccccc1 (stereo not drawn)	MT stabilizer 21 (no result: Yeast growth inh, Yeast life ext)
O=C(N/N=C/c1ccc(Cl)cc1)c1sccc1OCc1ccc(F)cc1	MT stabilizer 19
CCOc1c(Cl)cc(C(=O)Nc2cccc(C(=O)O)c2)cc1Cl	none (no result: Yeast growth inh, Yeast life ext)
Cc1c(O)nc(SCC(=O)Nc2ccc3c4c(cccc24)CC3)n(-c2ccc(F)cc2)c1=O	RAM network inh 9.2 (no result: b-catenin transl)
COc1cc(/C=N/NC(=O)c2ccc(Cl)c(S(N)(=O)=O)c2)ccc1OCC(N)=O	none (no result: HMGR II inh, Yeast growth inh, MT stabilizer, Yeast life ext, RAM network inh)
Cc1[nH]n(-c2ccccc2)c(=O)c1N=Nc1cccc(S(=O)(=O)N2CCOCC2)c1	none
CCOc1ccc(CCNC(=O)c2cc3sccc3n2CC)cc1OCC	RAM network inh 9.0
CC(NC(=O)CCC(=O)c1ccc(F)cc1)C1CC2CCC1C2 (stereo not drawn)	none (no result: Yeast growth inh, Yeast life ext)
CNc1cc(C)nc(-n2nc(C)cc2C)n1	none
Cn1c(=O)c2c(nc(N3CCOCC3)n2C/C=C/c2ccccc2)n(C)c1=O	none (no result: HMGR II inh, Yeast growth inh, MT stabilizer, Yeast life ext, RAM network inh)
C/C=C/COC(=O)c1[nH]c2c(c1C)C(=O)CC(c1ccc(N(C)C)cc1)C2 (stereo not drawn)	none
CSc1nc2ccccc2cc1/C=C(\C#N)c1ccc(Cl)c(Cl)c1	none
CC(=O)Nc1nn(C)c2nc(C)cc(C)c12	none (no result: Yeast growth inh, Yeast life ext)
CC(C)NC(=O)c1c(O)c2ccccc2[nH]c1=O	none
COc1ccc(C(=O)Nc2ccccc2C(=O)N2CCCCC2C)cc1 (stereo not drawn)	none (no result: Yeast growth inh, Yeast life ext)
CC1=C(C(=O)Nc2ccccc2F)C(c2ccsc2)C2=C(CC(C)(C)CC2=O)N1 (stereo not drawn)	MT stabilizer 15
Cc1ccc(NC(=O)Cc2ccc3c(c2)OCCO3)cc1S(=O)(=O)N1CCCCC1	none (no result: HMGR II inh, Yeast growth inh, MT stabilizer, Yeast life ext, RAM network inh)
CCCC(=O)n1nc(-c2ccc(C)cc2)nc1NCc1ccco1	none (no result: Yeast growth inh, Yeast life ext)
Cc1cccc(/N=C/c2c(O)cc(C)oc2=O)n1	none
O=C(NCc1cccc(F)c1)C1CCN(C(=O)c2sccc2-n2cccc2)CC1	none (no result: Yeast growth inh, Yeast life ext)
CCOC(=O)C1=C(NC(=S)NC(=O)c2ccccc2)c2ccccc2CC1(C)CC (stereo not drawn)	RAM network inh 11
Cc1ccnn2cc3c(=O)n(C)c(=O)n(C)c3c12	Yeast growth inh 64
NS(=O)(=O)c1ccc(NC(=O)COC(=O)c2cnccn2)cc1	none (no result: Yeast growth inh, Yeast life ext)
Cc1noc(NS(=O)(=O)c2ccc(N/C=C/C(=O)c3ccc(F)cc3)cc2)c1C	RAM network inh 11 (no result: Yeast growth inh, Yeast life ext)
CCOc1cc(/C=C(/C#N)c2ccc(F)cc2)ccc1OCc1ccc(C(=O)O)o1	none
